Common to all, as to format: functional
The subject of one experiment is Staphylococcus aureus. Kind of experiment: Antibacterial activity against Staphylococcus aureus after 16 to 18 hrs by serial dilution method. As to conditions: for MIC: Staphylococcus aureus. In outline:
(§1)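 The test compound was dissolved in DMF and serially diluted. A standard drop of the prepared microbial culture was added to each dilution, and tubes were incubated at 37 °C for 16–18 h. MIC was taken as the highest dilution that stayed clear with no visible turbidity.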

For a further experiment, the system named is Escherichia coli. The experiment is described as follows: Antibacterial activity against Escherichia coli after 16 to 18 hrs by serial dilution method. The conditions noted are these: for MIC: Escherichia coli. The essentials: as §1
Another experiment has as its system Pseudomonas aeruginosa. Kind of experiment: Antibacterial activity against Pseudomonas aeruginosa after 16 to 18 hrs by serial dilution method. The conditions noted are these: for MIC: Pseudomonas aeruginosa. In outline:
as §1

Another experiment has as its system Klebsiella pneumoniae. The experiment is described as follows: Antibacterial activity against Klebsiella pneumoniae after 16 to 18 hrs by serial dilution method. As to conditions: for MIC: Klebsiella pneumoniae.
Another experiment concerns Talaromyces marneffei. Kind of experiment: Antifungal activity against Penicillium marneffei after 16 to 18 hrs by serial dilution method. The conditions noted are these: for MIC: Talaromyces marneffei. In outline: as §1
The test system of experiment [1] is Trichophyton mentagrophytes. The experiment is described as follows: Antifungal activity against Trichophyton mentagrophytes after 16 to 18 hrs by serial dilution method. The conditions noted are these: for MIC: Trichophyton mentagrophytes.
A further experiment relates to Aspergillus flavus. The experiment is described as follows: Antifungal activity against Aspergillus flavus after 16 to 18 hrs by serial dilution method. The conditions noted are these: for MIC: Aspergillus flavus. The essentials: as §1
The next experiment has as its system Aspergillus fumigatus. The experiment is described as follows: Antifungal activity against Aspergillus fumigatus after 16 to 18 hrs by serial dilution method. As to conditions: for MIC: Aspergillus fumigatus.

In brackets after ≈: the same amount, converted by molar mass. Where only a bound is given, the exact number is not on record here.

In the case of `Cc1cc(C)cc(-c2nnc(-c3ccccc3COc3ccc(Cl)cc3)o2)c1`, the “inhibition zone (IZ)” value (in the experiment on Staphylococcus aureus; with Escherichia coli; with Pseudomonas aeruginosa; with Klebsiella pneumoniae; in the experiment with Talaromyces marneffei; in experiment [1]) was 11 mm each time. For the same compound, the “inhibition zone (IZ)” value with Aspergillus flavus and in the experiment with Aspergillus fumigatus was 11 mm throughout. The minimum inhibitory concentration (MIC) (with Staphylococcus aureus; in the experiment with Escherichia coli; with Pseudomonas aeruginosa; against Klebsiella pneumoniae; in the experiment with Talaromyces marneffei; in experiment [1]) was 12.5 µg/mL (≈ 32 µM) in each case. In addition, the MIC in the experiment on Aspergillus flavus and with Aspergillus fumigatus was 12.5 µg/mL (≈ 32 µM) each time.

Take `Cc1cccc(OCc2ccccc2-c2nnc(-c3cc(C)cc(C)c3)o2)c1`: the “inhibition zone (IZ)” value (in the experiment with Staphylococcus aureus; with Escherichia coli; in the experiment on Pseudomonas aeruginosa; in the experiment with Klebsiella pneumoniae; in the experiment on Talaromyces marneffei; in experiment [1]) was 11 mm each time. The “inhibition zone (IZ)” value in the experiment on Aspergillus flavus came out at 11 mm; with Aspergillus fumigatus it was 16 mm. The MIC (in the experiment with Staphylococcus aureus; in the experiment on Escherichia coli; against Pseudomonas aeruginosa; in the experiment on Klebsiella pneumoniae; in the experiment on Talaromyces marneffei; in experiment [1]) was 12.5 µg/mL (≈ 33.7 µM) each time. Besides, the results for the MIC in the experiment on Aspergillus flavus and against Aspergillus fumigatus were 12.5 µg/mL (≈ 33.7 µM) and 6.25 µg/mL (≈ 16.9 µM), respectively.

Consider `Cc1ccccc1OCc1ccccc1-c1nnc(-c2ccc(Cl)cc2)o1`, for which the “inhibition zone (IZ)” value (in the experiment with Staphylococcus aureus; in the experiment with Escherichia coli; in the experiment on Pseudomonas aeruginosa; in the experiment on Klebsiella pneumoniae; with Talaromyces marneffei; in experiment [1]) was below 10 mm each time. For the same compound, the “inhibition zone (IZ)” value with Aspergillus flavus and in the experiment on Aspergillus fumigatus was below 10 mm in each case. Besides, the MIC (against Staphylococcus aureus; in the experiment on Escherichia coli; in the experiment on Pseudomonas aeruginosa; in the experiment on Klebsiella pneumoniae; with Talaromyces marneffei; in experiment [1]) was 25 µg/mL (≈ 66.3 µM) each time. The MIC in the experiment on Aspergillus flavus and against Aspergillus fumigatus was 25 µg/mL (≈ 66.3 µM) in each case.

For the compound `Cc1ccccc1OCc1ccccc1-c1nnc(-c2cccc3ncccc23)o1`, the “inhibition zone (IZ)” value (in the experiment on Staphylococcus aureus; with Escherichia coli; in the experiment on Pseudomonas aeruginosa; in the experiment on Klebsiella pneumoniae; in the experiment with Talaromyces marneffei; in experiment [1]) was below 10 mm throughout. Besides, the “inhibition zone (IZ)” value with Aspergillus flavus and in the experiment with Aspergillus fumigatus was below 10 mm each time. The MIC (in the experiment with Staphylococcus aureus; in the experiment on Escherichia coli; in the experiment on Pseudomonas aeruginosa; against Klebsiella pneumoniae; with Talaromyces marneffei; in experiment [1]) was 25 µg/mL (≈ 63.5 µM) in each case. The MIC against Aspergillus flavus and in the experiment with Aspergillus fumigatus was 25 µg/mL (≈ 63.5 µM) each time.

Turning to `Cc1cccc(OCc2ccccc2-c2nnc(-c3cccnc3Cl)o2)c1`, the “inhibition zone (IZ)” value with Staphylococcus aureus, in the experiment on Escherichia coli, with Pseudomonas aeruginosa and with Klebsiella pneumoniae was 11 mm throughout. Also, the MIC with Staphylococcus aureus, in the experiment with Escherichia coli, with Pseudomonas aeruginosa and against Klebsiella pneumoniae was 12.5 µg/mL (≈ 33.1 µM) in each case.

`Cc1ccc(OCc2ccccc2-c2nnc(-c3cc(C)cc(C)c3)o2)cc1`: the “inhibition zone (IZ)” value (in the experiment on Staphylococcus aureus; in the experiment with Escherichia coli; in the experiment on Pseudomonas aeruginosa; in the experiment on Klebsiella pneumoniae; in the experiment on Talaromyces marneffei; in experiment [1]) was 11 mm in each case. Besides, the “inhibition zone (IZ)” value in the experiment on Aspergillus flavus and with Aspergillus fumigatus was 11 mm throughout. For the same compound, the minimum inhibitory concentration (MIC) (against Staphylococcus aureus; against Escherichia coli; in the experiment with Pseudomonas aeruginosa; in the experiment with Klebsiella pneumoniae; against Talaromyces marneffei; in experiment [1]) was 12.5 µg/mL (≈ 33.7 µM) each time. The MIC against Aspergillus flavus and with Aspergillus fumigatus was 12.5 µg/mL (≈ 33.7 µM) each time.

For `Cc1cccc(OCc2ccccc2-c2nn(CNc3cccc(C(F)(F)F)c3)c(=S)o2)c1`, the “inhibition zone (IZ)” value with Staphylococcus aureus was 16 mm; with Escherichia coli, 16 mm; with Pseudomonas aeruginosa, 16 mm; in the experiment on Klebsiella pneumoniae it was 16 mm; in the experiment with Talaromyces marneffei it was 11 mm; in experiment [1] it was 11 mm. Further, the “inhibition zone (IZ)” value in the experiment with Aspergillus flavus and in the experiment with Aspergillus fumigatus was 16 mm each time. The MIC turned out to be 6.25 µg/mL (≈ 13.3 µM) in the experiment with Staphylococcus aureus; 6.25 µg/mL (≈ 13.3 µM) against Escherichia coli; 6.25 µg/mL (≈ 13.3 µM) against Pseudomonas aeruginosa; 6.25 µg/mL (≈ 13.3 µM) with Klebsiella pneumoniae; 12.5 µg/mL (≈ 26.5 µM) against Talaromyces marneffei; 12.5 µg/mL (≈ 26.5 µM) in experiment [1]. Also, the MIC in the experiment with Aspergillus flavus and against Aspergillus fumigatus was 6.25 µg/mL (≈ 13.3 µM) each time.

Consider `Cc1cc(C2CCCCC2)n(O)c(=O)c1.NCCO` [CICLOPIROX OLAMINE], for which the “inhibition zone (IZ)” value with Talaromyces marneffei was found to be 20 mm; in experiment [1], 27 mm; with Aspergillus flavus, 25 mm; with Aspergillus fumigatus, 25 mm. In addition, the minimal inhibitory concentration (MIC) in the experiment on Talaromyces marneffei came out at 6.25 µg/mL; in experiment [1], 3.12 µg/mL; against Aspergillus flavus, 3.12 µg/mL; against Aspergillus fumigatus, 6.25 µg/mL.

On to `Cc1ccccc1OCc1ccccc1-c1nnc(-c2cccnc2Cl)o1`, for which the “inhibition zone (IZ)” value in the experiment on Staphylococcus aureus, in the experiment with Escherichia coli, with Pseudomonas aeruginosa and with Klebsiella pneumoniae was 11 mm each time. The minimum inhibitory concentration (MIC) in the experiment with Staphylococcus aureus, in the experiment with Escherichia coli, with Pseudomonas aeruginosa and in the experiment on Klebsiella pneumoniae was 12.5 µg/mL (≈ 33.1 µM) each time.

In the case of `O=C(O)c1cn(C2CC2)c2cc(N3CCNCC3)c(F)cc2c1=O` [CIPROFLOXACIN], the “inhibition zone (IZ)” value in the experiment on Staphylococcus aureus worked out at 30 mm; with Pseudomonas aeruginosa it was 25 mm; in the experiment on Klebsiella pneumoniae, 22 mm. This compound displayed an MIC against Klebsiella pneumoniae of 1.56 µg/mL (≈ 4.71 µM).

In the case of `Clc1ccc(OCc2ccccc2-c2nnc(-c3cccnc3Cl)o2)cc1`, the “inhibition zone (IZ)” value with Staphylococcus aureus, with Escherichia coli, with Pseudomonas aeruginosa and in the experiment on Klebsiella pneumoniae was 11 mm in each case. The MIC against Staphylococcus aureus, in the experiment with Escherichia coli, in the experiment on Pseudomonas aeruginosa and with Klebsiella pneumoniae was 12.5 µg/mL (≈ 31.4 µM) throughout.

In the case of `Cc1ccc(OCc2ccccc2-c2nnc(-c3cccnc3Cl)o2)cc1`, the “inhibition zone (IZ)” value with Staphylococcus aureus, with Escherichia coli, in the experiment on Pseudomonas aeruginosa and in the experiment on Klebsiella pneumoniae was 11 mm throughout. Moreover, the minimal inhibitory concentration (MIC) with Staphylococcus aureus, in the experiment on Escherichia coli, with Pseudomonas aeruginosa and in the experiment with Klebsiella pneumoniae was 12.5 µg/mL (≈ 33.1 µM) in each case.

The values above are taken from ChEMBL document CHEMBL1275272, “Synthesis, characterization and antimicrobial activity of some disubstituted 1,3,4-oxadiazoles carrying 2-(aryloxymethyl)phenyl moiety” (2010).
